Test results as given in ChEMBL document CHEMBL4257469, “Deciphering the role of hydrophobic and hydrophilic bile acids in angiogenesis using in vitro and in vivo model systems” (Medchemcomm, 2017).
The source made the active and inactive calls. The calls are words filed in the database; no cut-off is given here.

What was measured:
Danio rerio [1] = species: Danio rerio; assay: Toxicity in zebrafish embryo assessed as reduction in embryo survival up to 50 uM; format: organism-based; settings: in vivo
Danio rerio [2] = species: Danio rerio; assay: Antiangiogenic activity in Tg(fli:eGFP) zebrafish embryo assessed as effect on phynotypic changes at 6.25 to 12.5 uM after 72 hrs post fertilization by fluorescence microscopic analysis; format: functional, organism-based
Outline: (§1)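 Tg(fli1:eGFP) zebrafish embryos were selected at 48 hpf, 20–25 per well, and exposed to bile acids at 6.25, 12.5 and 25 μM in embryo water from DMSO stocks. Vehicle was 0.1% DMSO. At 72 hpf the solutions were replaced with fresh embryo water. Embryos were anesthetized with tricaine and imaged by stereo and fluorescence microscopy for sub-intestinal vessel sprouting and branching. Two experiments, 50 embryos per group.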

HUVEC [3] = assay: Antiangiogenic activity in HUVEC assessed as inhibition of endothelial tube formation at 25 uM after overnight incubation by inverted microscopic analysis; format: functional, cell-based; settings: Homo sapiens
Outline: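 HUVECs at passages 2–5 were seeded at 2 × 10^5 cells per well on a gelled basement membrane matrix, made as Matrigel mixed 1:1 with plain EBM-2. Bile acids were added at 12.5 and 25 μM, with DMSO as vehicle control, and cells were treated overnight. Bright-field images were taken at 10× from five fields per well. Nodes and tube lengths were quantified. Runs were in triplicate; statistics by one-way ANOVA (Dunnett).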

HUVEC [4] = assay: Cytotoxicity against HUVEC assessed as reduction in cell death up to 12.5 uM after 24 hrs by MTT assay; format: cell-based; settings: human
Outline: (§2)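 HUVECs (passages 2–5, complete EBM-2) seeded at 5 × 10³ cells/well and left 24 h to adhere. Serum-starved 4 h, then exposed to bile acids (serial dilutions, 100 to 6.25 μM) in complete medium for 24 h. MTT added for 4 h at 37 °C, formazan dissolved in DMSO, absorbance read at 550 nm. Run in triplicate; three independent experiments.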

HUVEC [5] = assay: Cytotoxicity against HUVEC assessed as reduction in cell viability at 6.25 to 100 uM after 24 hrs by MTT assay; format: cell-based; settings: human
Outline: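 HUVECs at passages 2–5 were seeded at 5 × 10^3 cells per well in complete EBM-2 and allowed to adhere for 24 h. They were serum-starved 4 h, then given serially diluted bile acids (100 to 6.25 μM) in complete medium for 24 h. MTT was added for 4 h at 37 °C. Formazan was dissolved in DMSO and absorbance read at 550 nm. Three independent experiments.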

Danio rerio [6] = species: Danio rerio; assay: Pro-angiogenic activity in Tg(fli:eGFP) zebrafish embryo assessed as thickening of vessels at 6.25 uM after 72 hrs post fertilization by fluorescence microscopic analysis; format: functional, organism-based; outline: as §1
Danio rerio [7] = species: Danio rerio; assay: Antiangiogenic activity in Tg(fli:eGFP) zebrafish embryo assessed as vascular modification by measuring formation of irregular pattern of branches at 12.5 uM after 72 hrs post fertilization by fluorescence microscopic analysis; format: functional, organism-based; outline: as §1
Danio rerio [8] = species: Danio rerio; assay: Toxicity in Tg(fli:eGFP) zebrafish embryo assessed as embryo death at 25 uM after 72 hrs post fertilization by fluorescence microscopic analysis; format: organism-based; settings: in vivo
Outline: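 Tg(fli1:eGFP) embryos selected at 48 hpf, 20–25 per well, raised at 28.5 °C. Bile acids (DMSO stock, diluted in embryo water) given at 6.25, 12.5 or 25 μM; 0.1% DMSO as vehicle control. Solutions replaced with fresh water at 72 hpf, embryos anaesthetised with tricaine and sub-intestinal vessels imaged by fluorescence. Scored as percentage of embryos; two experiments, 50 embryos/group.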

Danio rerio [9] = species: Danio rerio; assay: Pro-angiogenic activity in Tg(fli:eGFP) zebrafish embryo assessed as sprouting of vessels at 6.25 uM after 72 hrs post fertilization by fluorescence microscopic analysis; format: functional, organism-based; outline: as §1
Danio rerio [10] = species: Danio rerio; assay: Antiangiogenic activity in Tg(fli:eGFP) zebrafish embryo assessed as abnormality in vasculature in developing embryos at 25 uM after 72 hrs post fertilization by fluorescence microscopic analysis; format: functional, organism-based; settings: 12.5 uM, in the assay text read “12.5 uM” for “25 uM”; outline: as §1
HUVEC [11] = assay: Antiangiogenic activity in HUVEC assessed as decrease in tube length at 12.5 uM after overnight incubation by inverted microscopic analysis; format: functional, cell-based; settings: Homo sapiens
Outline: (§3)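 Wells coated with Matigel:plain EBM-2 (1:1). HUVECs added at 2 × 10⁵ cells/well with bile acid (12.5 or 25 μM) or vehicle and left overnight. Bright-field images at 10× from five fields per well; nodes and tube lengths counted. Triplicate, three independent experiments; one-way ANOVA with Dunnett's test.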

HUVEC [12] = assay: Decrease in VEGFR1 m-RNA expression in HUVEC at 12.5 uM after 12 to 24 hrs by RT-qPCR analysis relative to control; format: functional, Homo sapiens
Outline: (§4)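 HUVECs treated with 12.5 μM bile acid or DMSO for 12 and 24 h. Total RNA extracted and 1 μg reverse-transcribed. SYBR-green qPCR for VEGFR1/VEGFR2: 95 °C 10 min, then 40 cycles of 95 °C 5 s / 60 °C 30 s. ΔΔCT normalised to GAPDH and expressed as fold change over control; repeated twice.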

HUVEC [13] = assay: Cytotoxicity against HUVEC assessed as reduction in cell viability at >25 uM after 24 hrs by MTT assay; format: cell-based; settings: human; outline: as §2
Danio rerio [14] = species: Danio rerio; assay: Toxicity in Tg(fli:eGFP) zebrafish embryo assessed as embryo death at 3 uM after 72 hrs post fertilization by fluorescence microscopic analysis; format: organism-based; settings: in vivo
HUVEC [15] = assay: Cytotoxicity against HUVEC assessed as cell death after 24 hrs by MTT assay relative to control; settings: human
HUVEC [16] = assay: Cytotoxicity against HUVEC assessed as cell death at 100 uM after 24 hrs by MTT assay relative to control; format: cell-based; settings: human; outline: as §2
HUVEC [17] = assay: Antiangiogenic activity in HUVEC assessed as decrease in number of nodes at 12.5 uM after overnight incubation by inverted microscopic analysis; format: functional, cell-based; settings: Homo sapiens; outline: as §3
Danio rerio [18] = species: Danio rerio; assay: Toxicity in zebrafish embryo assessed as reduction in embryo survival at 3.25 uM; format: organism-based; settings: in vivo
HUVEC [19] = assay: Decrease in VEGFR2 m-RNA expression in HUVEC at 12.5 uM after 12 to 24 hrs by RT-qPCR analysis relative to control; format: functional, Homo sapiens; outline: as §4
HUVEC [20] = assay: Antiangiogenic activity in HUVEC assessed as induction of irregular stress fiber formation at 12.5 uM after overnight incubation by FITC-conjugated phalloidin staining based confocal microscopic analysis; format: functional, cell-based; settings: Homo sapiens
Outline: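 HUVECs grown to 70% confluency on coverslips and treated with bile acids overnight. Fixed in 4% paraformaldehyde for 5 min and blocked with 1% BSA/0.1% Triton X-100 for 2 h. Stained with anti-VE-cadherin (1:200, 4 °C overnight) plus Alexa-488 secondary, FITC-phalloidin (1:100) for F-actin, and DAPI. Confocal imaging; repeated twice.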

HUVEC [21] = assay: Antiangiogenic activity in HUVEC assessed as inhibition of endothelial tube formation at 12.5 to 25 uM after overnight incubation by inverted microscopic analysis; format: functional, cell-based; settings: Homo sapiens; outline: as §3
HUVEC [22] = assay: Antimigratory activity in HUVEC assessed as reduction in wound healing at 12.5 uM after 18 to 24 hrs by phase contrast microscopic analysis; format: functional, cell-based; settings: Homo sapiens
Outline: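 HUVECs grown to a confluent monolayer in 12-well plates and serum-deprived overnight. Scratched with a p200 tip, washed with DPBS, then given complete EBM-2 with 12.5 μM bile acid or DMSO vehicle. Imaged from a marked reference point at 0 h and after 18–24 h (phase contrast, 10×); percentage of migrated cells versus control. Triplicate; Dunnett's test.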

Q: How did the Activity (Danio rerio [1]) turn out when `C[C@H](CCC(=O)O)[C@H]1CC[C@H]2[C@@H]3[C@H](O)C[C@@H]4C[C@H](O)CC[C@]4(C)[C@H]3C[C@H](O)[C@]12C` [CHOLIC ACID] was run?
A: Non-Toxic

Q: And the Activity (Danio rerio [2])?
A: inactive

Q: And the Activity (HUVEC [3])?
A: Active

Q: And the Activity (HUVEC [4])?
A: Non-Toxic

Q: And the Activity (HUVEC [5])?
A: Non-Toxic

Q: Which Activity (Danio rerio [1]) does the source give for `C[C@H](CCC(=O)O)[C@H]1CC[C@H]2[C@@H]3CC[C@@H]4C[C@H](O)CC[C@]4(C)[C@H]3C[C@H](O)[C@]12C` [DEOXYCHOLIC ACID] here?
A: Non-Toxic

Q: What about the Activity (Danio rerio [6]) of the same molecule?
A: Active

Q: What about the Activity (Danio rerio [7]) of the same molecule?
A: Active

Q: What about the Activity (Danio rerio [8]) of the same molecule?
A: Toxic

Q: And the Activity (HUVEC [3])?
A: Active

Q: And the Activity (HUVEC [4])?
A: Non-Toxic

Q: And the Activity (Danio rerio [9])?
A: Active

Q: And the Activity (HUVEC [5])?
A: Non-Toxic

Q: And the Activity (Danio rerio [10])?
A: Active

Q: `C[C@H](CCC(=O)O)[C@H]1CC[C@H]2[C@@H]3CC[C@@H]4C[C@H](O)CC[C@]4(C)[C@H]3CC[C@]12C` [LITHOCHOLIC ACID] was tested. Which Activity (HUVEC [11]) did it give?
A: Active

Q: And the “fold change (FC)” value (HUVEC [12])?
A: 2

Q: And the Activity (HUVEC [13])?
A: Toxic

Q: What about the Activity (Danio rerio [14]) of the same molecule?
A: Toxic

Q: And the Activity (HUVEC [15])?
A: Toxic

Q: And the Activity (HUVEC [16])?
A: 75%

Q: What about the Activity (HUVEC [17]) of the same molecule?
A: Active

Q: What about the Activity (Danio rerio [18]) of the same molecule?
A: Toxic

Q: What about the “fold change (FC)” value (HUVEC [19]) of the same molecule?
A: 2

Q: And the Activity (HUVEC [20])?
A: Active

Q: What about the Activity (HUVEC [21]) of the same molecule?
A: Active

Q: And the Activity (HUVEC [4])?
A: Non-Toxic

Q: And the Activity (HUVEC [22])?
A: Active
